# Experimental data reported in ChEMBL document CHEMBL1144667 (2008).
# Activity calls are given as the source filed them. Residues, ends and D or L forms follow the SMILES beside them.
# Tests used:
# Mus musculus [1] = assay: Decrease in body temperature in Swiss albino mouse at 3 ug, icv after 90 mins; type: functional, organism-based
# Outline: (§1)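 icv doses 30 ng–3 µg (10 µL/mouse) in male Swiss albino CD1 mice; body temperature followed over 240 min. Mean body temperature over 4 h = AUC of time–response curve per mouse ÷ 240 min; ED35 = dose giving 35 °C mean over 4 h. 8 mice/group, mean ± SEM vs saline.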
# Mus musculus [2] = assay: Antinociceptive effect in Swiss albino mouse assessed as reduction in jump latency at 300 ng, icv after 20 mins by hot plate test; type: functional, organism-based
# Outline: (§2)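 Hot plate at 55 ± 0.5 °C, male Swiss albino CD1 mice confined by plastic cylinder, tested 20 min after icv injection (10 µL/mouse; Haley–McCormick method); paw licking and jump latencies recorded, 240 s cutoff, each mouse tested once. Levocabastine 1350 pmol icv alone or co-given with 300 ng agonist. 6–9 mice/group, mean ± SEM vs saline.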
# Mus musculus [3] = assay: Decrease in body temperature in Swiss albino mouse at 10 mg/kg, sc; type: functional, organism-based; parameters: dose 10 mg/kg; settings: TDE = time-dependent effect
# Outline: (§3)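 Male Swiss albino CD1 mice injected s.c. (10 mL/kg); body temperature followed over time to beyond 3 h; 8–10 mice/group, mean ± SEM vs saline; two-way repeated-measures ANOVA.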
# Mus musculus [4] = assay: Antinociceptive effect in Swiss albino mouse assessed as reduction in paw licking latency between 300 ng to 3 ug, icv by hot plate test; type: functional, organism-based; outline: as §2
# Mus musculus [5] = assay: Decrease in body temperature in sc dosed Swiss albino mouse; type: functional, organism-based; outline: as §3
# Mus musculus [6] = assay: Decrease in body temperature in Swiss albino mouse at 100 ng, icv after 30 mins; type: functional, organism-based; outline: as §1
# Mus musculus [7] = assay: Antinociceptive effect in Swiss albino mouse assessed as reduction in jump latency at 1350 pmol, icv after 20 mins by hot plate test; type: functional, organism-based; settings: in the assay text read “300 ng” for “1350 pmol”; outline: as §2
# Mus musculus [8] = assay: Decrease in body temperature in Swiss albino mouse at 3 mg/kg, iv; type: functional, organism-based; parameters: dose 3 mg/kg; settings: TDE = time-dependent effect
# Outline: (§4)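 Body temperature tracked over time after i.v. injection (10 mL/kg) in male Swiss albino CD1 mice (20–22 g); 6–8 mice/group, mean ± SEM vs saline; two-way repeated-measures ANOVA.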
# Mus musculus [9] = assay: Decrease in body temperature in Swiss albino mouse at 1 mg/kg, iv; type: functional, organism-based; parameters: dose 1 mg/kg; settings: TDE = time-dependent effect; outline: as §4
# Mus musculus [10] = assay: Antinociceptive effect in Swiss albino mouse assessed as reduction in jump latency between 300 ng to 3 ug, icv by hot plate test; type: functional, organism-based; outline: as §2
# Mus musculus [11] = assay: Decrease in body temperature in iv dosed Swiss albino mouse; type: functional, organism-based; outline: as §4
# Mus musculus [12] = assay: Analgesic activity in Swiss Albino mouse assessed as inhibition of acetic acid-induced writhing responses at 0.3 mg/kg, iv; type: functional, organism-based; parameters: dose 0.3 mg/kg
# Outline: (§5)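 Male Swiss albino CD1 mice (20–22 g); i.v. dosing 10 mL/kg, 15 min before i.p. 0.5% acetic acid; mice placed singly in large beakers, stretches counted over 5 min starting 5 min after acid. Dose–response plus time course at 0.3 mg/kg; 8–18 mice/group, mean ± SEM vs saline.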
# Mus musculus [13] = assay: Antinociceptive effect in Swiss albino mouse assessed as reduction in acetic acid-induced writhing responses at 30 mg/kg, po
# Mus musculus [14] = assay: Analgesic activity in iv dosed Swiss Albino mouse assessed as inhibition of acetic acid-induced writhing responses; type: functional, organism-based; outline: as §5
# Mus musculus [15] = assay: Decrease in body temperature in icv dosed Swiss albino mouse after 4 hrs; type: functional; outline: as §1
# Mus musculus [16] = assay: Decrease in body temperature in Swiss albino mouse at 1 mg/kg, sc; type: functional, organism-based; parameters: dose 1 mg/kg; settings: TDE = time-dependent effect; outline: as §3
# Mus musculus [17] = assay: Antinociceptive effect in icv dosed Swiss albino mouse assessed as reduction in acetic acid-induced writhing responses at 1 mg/kg, sc to 10 mg/kg, sc; type: functional, organism-based; settings: in the assay text read “Swiss albino mouse” for “icv dosed Swiss albino mouse”
# Outline: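 Writhing in male Swiss albino CD1 mice: s.c. dosing 1–10 mg/kg (10 mL/kg) 15 min before i.p. 0.5% acetic acid; stretches counted over 5 min starting 5 min after acid. 6–8 mice/group, mean ± SEM vs saline.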
# Mus musculus [18] = assay: Decrease in body temperature in Swiss albino mouse at 3 ug, icv after 4 hrs relative to control; type: functional, organism-based; outline: as §1
# [19] = biological target: Neurotensin receptor type 1 (Rattus norvegicus) (UniProt P20789); assay: Binding affinity at rat NTS1 receptor
# Neurotensin receptor type 1 (Rattus norvegicus), sequence (P20789 whole entry): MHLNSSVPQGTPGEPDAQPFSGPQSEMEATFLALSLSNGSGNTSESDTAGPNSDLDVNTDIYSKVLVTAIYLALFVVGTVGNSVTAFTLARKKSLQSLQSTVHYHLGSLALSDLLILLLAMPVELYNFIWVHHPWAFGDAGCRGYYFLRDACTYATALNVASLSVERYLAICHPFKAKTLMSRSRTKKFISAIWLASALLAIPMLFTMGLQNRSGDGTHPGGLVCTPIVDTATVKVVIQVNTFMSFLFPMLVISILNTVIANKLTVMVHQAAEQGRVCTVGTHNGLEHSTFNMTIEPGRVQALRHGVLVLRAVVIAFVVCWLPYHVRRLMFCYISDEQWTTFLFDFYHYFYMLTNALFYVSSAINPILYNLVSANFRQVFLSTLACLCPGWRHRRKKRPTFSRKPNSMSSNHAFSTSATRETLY
Activity [19],Structure (SMILES),Activity (Mus musculus [1]),Activity (Mus musculus [2]),Activity (Mus musculus [3]),Activity (Mus musculus [4]),Activity (Mus musculus [5]),Activity (Mus musculus [6]),Activity (Mus musculus [7]),Activity (Mus musculus [8]),Activity (Mus musculus [9]),Activity (Mus musculus [10]),Activity (Mus musculus [11]),Activity (Mus musculus [12]),Activity (Mus musculus [13]),Activity (Mus musculus [14]),ED35 (Mus musculus [15]),Activity (Mus musculus [16]),Activity (Mus musculus [17]),Activity (Mus musculus [18])
,CC[C@H](C)[C@@H]1NC(=O)[C@H](Cc2ccc(O)cc2)NC(=O)[C@@H]2CCCN2C(=O)[C@H](CCCCN)NC(=O)[C@H](CCCCN)NC(=O)[C@H](CC(C)C)NC(=O)[C@H]([C@@H](C)CC)NC(=O)[C@H](Cc2ccc(O)cc2)NC(=O)[C@@H]2CCCN2C(=O)[C@H](CCCCN)NC(=O)[C@H](CCCCN)NC(=O)[C@H](CC(C)C)NC1=O (cyclo(ILKKPYILKKPY)),Active,Active,tde,Dose-dependent effect,Dose-dependent effect,Active,Active,tde,tde,Dose-dependent effect,Dose-dependent effect,Active,Active,Dose-dependent effect,300 ng,tde,Dose-dependent effect,Active
0.16 nmol,"CCC(C)[C@H](NC(=O)[C@H](Cc1ccc(O)cc1)NC(=O)[C@@H]1CCCN1C(=O)[C@H](CCCNC(=N)N)NC(=O)[C@@H](N)CCCNC(=N)N)C(=O)N[C@@H](CC(C)C)C(=O)O (single isomer, unassigned)",,,,,,,,,,,,,,,,,,
